The source of these data is ChEMBL document CHEMBL4725348, “Rational Design and Evaluation of 6-(Pyrimidin-2-ylamino)-3,4-dihydroquinoxalin-2(1H)-ones as Polypharmacological Inhibitors of BET and Kinases” (J Med Chem, 2020).

In series [1] the target is ALK tyrosine kinase receptor (Homo sapiens, UniProt Q9UM73). The series can be described thus: Inhibition of ALK (unknown origin).
Series [2] addresses T1, Cyclin-dependent kinase 9 (Homo sapiens, UniProt P50750). Briefly: Inhibition of CDK9 in human HCT-116 cells assessed as reduction in phosphorylation of […] protein expression at 50 to 500 nM after 24 hrs by Western blot analysis. The series is classed as cell-based. The note with it: dose nM 50-500, time 24.0 hrs. An outline of the steps: (§1)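 HCT-116 cells plated 24 h, then treated 24 h at 0, 50, 100, 250 or 500 nM. Lysates immunoblotted for p-AR and p-RNA Pol II CTD with GAPDH as loading control; bands quantified and normalized.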

For series [3], the target named is T1, Cyclin-dependent kinase 9. The series can be described thus: Inhibition of CDK9 in human HCT-116 cells assessed as reduction in phosphorylation of AR protein expression at 50 to 500 nM after 24 hrs by Western blot analysis. The series is classed as cell-based. The note with it: dose nM 50-500, time 24.0 hrs. An outline of the steps:
as §1
(In general: Immunoblotting shows a protein as a band on a membrane.)

Series [4] concerns the target T2, Bromodomain-containing protein 4 (Homo sapiens, UniProt O60885). The series can be described thus: Inhibition of His6-tagged BRD4 bromodomain 1 (unknown origin) expressed in Escherichia coli Bl21(DE3) cells incubated for 4 hrs by FP assay. An outline of the steps:
(§2)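 Fluorescence polarization. Purified bromodomain (His6 tag removed with TEV, size-exclusion purified) equilibrated with fluorescent ligand. Compound or DMSO (2‰ final) then added and left 4 h at room temperature in the dark. Anisotropy read at ex 485/em 530 nm. IC50 values are means of at least two independent experiments; single-point inhibition tested at the listed concentration.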

Series [5] concerns the target T1, Cyclin-dependent kinase 9. The series can be described thus: Inhibition of human CDK9 by mobility shift assay relative to control. Summed up: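 Recombinant CDK9 incubated with compound and CTD3 peptide substrate. Activity read by Caliper mobility-shift; Dinaciclib served as positive control. IC50 values are means of at least two independent experiments.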
The target of series [6] is Cyclin-dependent kinase 1 (Homo sapiens) (UniProt P06493). The series can be described thus: Inhibition of human CDK1 at 1 uM by kinome scan method relative to control. An outline of the steps: (§3)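 Eurofins DiscoveRx diversity kinase panel run at 1 µM. Inhibition values are means of at least two independent experiments.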
Sequence of Cyclin-dependent kinase 1 (Homo sapiens) (P06493 whole entry, looked up): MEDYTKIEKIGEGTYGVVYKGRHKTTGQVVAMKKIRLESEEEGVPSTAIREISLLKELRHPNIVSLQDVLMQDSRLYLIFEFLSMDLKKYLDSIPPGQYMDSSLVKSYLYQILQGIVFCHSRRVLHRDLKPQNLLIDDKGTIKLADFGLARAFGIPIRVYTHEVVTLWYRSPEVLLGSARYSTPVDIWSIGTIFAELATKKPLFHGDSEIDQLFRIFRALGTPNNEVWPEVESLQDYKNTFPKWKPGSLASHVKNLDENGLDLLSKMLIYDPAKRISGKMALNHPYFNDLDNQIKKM
Series [7] deals with T3, Cyclin-dependent kinase 2 (Homo sapiens, UniProt P24941). Briefly: Inhibition of human CDK2 at 1 uM by kinome scan method relative to control. Summed up: as §3
The target in series [8] is T3, Cyclin-dependent kinase 2. The series can be described thus: Inhibition of human CDK2 by kinome scan method.
For a further series, the species on record is Homo sapiens. Briefly: Selectivity ratio of IC50 for inhibition of human CDK2 to IC50 for inhibition of human CDK9.
The target of series [9] is T2, Bromodomain-containing protein 4. The series can be described thus: Inhibition of His6-tagged BRD4 bromodomain 2 (unknown origin) expressed in Escherichia coli Bl21(DE3) cells at 1 uM incubated for 4 hrs by FP assay relative to control. Summed up: as §2
The target of series [10] is Bromodomain-containing protein 2 (Homo sapiens) (UniProt P25440). The series can be described thus: Inhibition of His6-tagged BRD2 bromodomain 1 (unknown origin) expressed in Escherichia coli Bl21(DE3) cells at 1 uM incubated for 4 hrs by FP assay relative to control. Summed up: as §2
Sequence of Bromodomain-containing protein 2 (Homo sapiens) (P25440 whole entry, looked up): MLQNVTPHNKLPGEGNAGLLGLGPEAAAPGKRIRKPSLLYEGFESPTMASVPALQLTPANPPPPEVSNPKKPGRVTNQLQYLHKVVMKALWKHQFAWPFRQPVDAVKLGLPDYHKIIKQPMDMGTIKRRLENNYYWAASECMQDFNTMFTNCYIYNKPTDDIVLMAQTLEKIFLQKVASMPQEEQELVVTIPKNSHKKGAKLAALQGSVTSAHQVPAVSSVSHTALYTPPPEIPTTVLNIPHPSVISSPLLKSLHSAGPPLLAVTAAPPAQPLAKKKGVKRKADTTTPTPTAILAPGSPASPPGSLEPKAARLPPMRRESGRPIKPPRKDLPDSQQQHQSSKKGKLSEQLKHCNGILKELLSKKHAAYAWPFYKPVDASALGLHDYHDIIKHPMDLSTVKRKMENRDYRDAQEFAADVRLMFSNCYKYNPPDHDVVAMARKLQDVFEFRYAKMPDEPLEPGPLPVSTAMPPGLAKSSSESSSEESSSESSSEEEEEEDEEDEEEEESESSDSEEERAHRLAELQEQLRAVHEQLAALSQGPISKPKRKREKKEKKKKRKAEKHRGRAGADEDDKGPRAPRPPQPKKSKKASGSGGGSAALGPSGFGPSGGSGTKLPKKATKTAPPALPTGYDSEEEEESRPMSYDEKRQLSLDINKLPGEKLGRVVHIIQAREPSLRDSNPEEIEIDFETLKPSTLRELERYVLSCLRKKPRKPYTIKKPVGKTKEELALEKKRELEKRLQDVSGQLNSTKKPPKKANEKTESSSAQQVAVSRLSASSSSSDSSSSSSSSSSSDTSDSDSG
The target is the same in series [11]. Briefly: Inhibition of His6-tagged BRD2 bromodomain 2 (unknown origin) expressed in Escherichia coli Bl21(DE3) cells at 1 uM incubated for 4 hrs by FP assay relative to control. Summed up: as §2
Series [12] can be described thus: AUC (0 to infinity) in ICR mouse at 3 mg/kg, ip and measured up to 24 hrs by TQ-S triple quadrupole mass spectrometric method. Also on record: route intraperitoneal, dose 3 mg/kg, time <=24. The conditions noted are these: in vivo. It is filed as ADME, organism-based. An outline of the steps:
(§4)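 Male ICR mice (20 - 22 g, n = 3) dosed intraperitoneally, compound at 1 mg/mL in 1%DMSO/0.5%HPMC (5/95, v/v). EDTA plasma collected 0.25–24 h. 10 µL plasma treated with methanol:acetonitrile (1:1) containing internal standard, then centrifuged. LC-MS/MS on C18 UPLC. Parameters derived from composite mean plasma concentration-time data; Cmax is the maximum observed concentration and Tmax the time it is reached.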

Series [13] in a line: AUC (0 to t) in ICR mouse at 3 mg/kg, ip and measured up to 24 hrs by TQ-S triple quadrupole mass spectrometric method. The conditions noted are these: in vivo. Set-up: route intraperitoneal, dose 3 mg/kg, time <=24. It is filed as ADME, organism-based. Summed up:
as §4

The nature of series [14]: Cmax in ICR mouse at 3 mg/kg, ip and measured up to 24 hrs by TQ-S triple quadrupole mass spectrometric method. It is filed as ADME, organism-based. Set-up: route intraperitoneal, dose 3 mg/kg, time <=24. The note with it: in vivo. An outline of the steps:
as §4

A short description of series [15]: Tmax in ICR mouse at 3 mg/kg, ip and measured up to 24 hrs by TQ-S triple quadrupole mass spectrometric method. It is filed as ADME, organism-based. The note with it: in vivo. An outline of the steps:
as §4

Series [16] is described as follows: Half life in ICR mouse at 3 mg/kg, ip and measured up to 24 hrs by TQ-S triple quadrupole mass spectrometric method. It is filed as ADME, organism-based. The note with it: in vivo. An outline of the steps: as §4
A short description of series [17]: Elimination rate constant in ICR mouse at 3 mg/kg, ip and measured up to 24 hrs by TQ-S triple quadrupole mass spectrometric method. It is filed as ADME, organism-based. The note with it: in vivo. An outline of the steps:
as §4

Series [18] concerns the target T2, Bromodomain-containing protein 4. The series can be described thus: Inhibition of His6-tagged BRD4 bromodomain 1 (unknown origin) expressed in Escherichia coli Bl21(DE3) cells at 10 uM incubated for 4 hrs by FP assay relative to control. Summed up:
as §2

SMILES strings stand for the structures.

T1 sequence (P50750 whole entry): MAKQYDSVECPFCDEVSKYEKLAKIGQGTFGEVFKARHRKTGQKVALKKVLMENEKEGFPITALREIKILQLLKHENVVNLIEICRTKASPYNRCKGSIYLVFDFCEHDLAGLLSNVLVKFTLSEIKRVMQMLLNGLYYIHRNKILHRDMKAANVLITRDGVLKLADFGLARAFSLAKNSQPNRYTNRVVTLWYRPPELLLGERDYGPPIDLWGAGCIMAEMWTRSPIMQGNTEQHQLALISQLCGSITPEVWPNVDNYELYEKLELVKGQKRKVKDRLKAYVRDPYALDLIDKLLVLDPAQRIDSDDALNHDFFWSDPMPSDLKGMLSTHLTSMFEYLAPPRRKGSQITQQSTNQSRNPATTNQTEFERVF
Sequence of ALK tyrosine kinase receptor (Q9UM73 whole entry): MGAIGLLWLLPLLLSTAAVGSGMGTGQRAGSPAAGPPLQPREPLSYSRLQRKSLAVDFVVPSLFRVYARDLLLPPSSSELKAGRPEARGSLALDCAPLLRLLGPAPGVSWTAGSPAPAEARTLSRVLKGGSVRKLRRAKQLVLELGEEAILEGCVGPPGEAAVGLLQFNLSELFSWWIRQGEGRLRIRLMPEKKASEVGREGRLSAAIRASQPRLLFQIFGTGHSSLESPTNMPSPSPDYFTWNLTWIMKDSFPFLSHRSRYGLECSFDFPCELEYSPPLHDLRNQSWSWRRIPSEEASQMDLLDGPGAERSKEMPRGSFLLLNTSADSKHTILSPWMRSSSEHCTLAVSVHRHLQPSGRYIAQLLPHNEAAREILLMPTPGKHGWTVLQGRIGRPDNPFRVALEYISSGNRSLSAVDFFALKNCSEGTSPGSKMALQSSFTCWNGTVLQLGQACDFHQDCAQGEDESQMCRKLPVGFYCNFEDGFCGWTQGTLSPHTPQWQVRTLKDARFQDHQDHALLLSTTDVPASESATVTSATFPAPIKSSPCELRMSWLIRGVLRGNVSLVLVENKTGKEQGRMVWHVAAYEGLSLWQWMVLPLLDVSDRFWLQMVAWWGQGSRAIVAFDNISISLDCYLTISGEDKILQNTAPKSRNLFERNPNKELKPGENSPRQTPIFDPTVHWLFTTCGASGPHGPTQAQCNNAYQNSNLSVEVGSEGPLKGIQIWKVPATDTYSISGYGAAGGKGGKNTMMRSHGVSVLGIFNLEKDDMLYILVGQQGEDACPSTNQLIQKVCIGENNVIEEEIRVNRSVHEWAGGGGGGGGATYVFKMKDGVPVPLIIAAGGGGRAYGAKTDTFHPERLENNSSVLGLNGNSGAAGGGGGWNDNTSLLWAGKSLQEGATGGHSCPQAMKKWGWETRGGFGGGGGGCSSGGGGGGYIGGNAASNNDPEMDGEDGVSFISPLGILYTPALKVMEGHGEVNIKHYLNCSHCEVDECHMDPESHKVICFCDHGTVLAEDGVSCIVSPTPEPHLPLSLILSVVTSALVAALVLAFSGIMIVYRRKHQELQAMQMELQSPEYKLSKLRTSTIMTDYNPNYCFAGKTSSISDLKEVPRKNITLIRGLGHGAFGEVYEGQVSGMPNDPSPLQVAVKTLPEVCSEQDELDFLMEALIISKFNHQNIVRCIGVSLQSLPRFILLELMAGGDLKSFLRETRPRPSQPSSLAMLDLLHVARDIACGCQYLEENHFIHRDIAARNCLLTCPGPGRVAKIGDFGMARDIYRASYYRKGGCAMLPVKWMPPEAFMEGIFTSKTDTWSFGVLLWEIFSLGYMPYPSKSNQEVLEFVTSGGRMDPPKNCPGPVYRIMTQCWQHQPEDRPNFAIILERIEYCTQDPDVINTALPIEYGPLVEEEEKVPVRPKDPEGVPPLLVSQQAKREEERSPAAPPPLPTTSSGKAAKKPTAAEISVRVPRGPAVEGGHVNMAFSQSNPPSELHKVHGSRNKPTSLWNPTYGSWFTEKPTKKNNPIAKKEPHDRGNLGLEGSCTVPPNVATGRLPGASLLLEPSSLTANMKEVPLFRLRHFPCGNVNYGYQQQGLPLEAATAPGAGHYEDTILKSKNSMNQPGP

In series [1], `CCOc1cc(C2CCN(C)CC2)ccc1Nc1ncc2c(n1)N(Cc1cc(C)cs1)[C@H](CC)C(=O)N2C` had an IC50 of 17 nM.

`COc1cc(F)ccc1-c1ncnc(Nc2cccc(C[S@](C)(=N)=O)c2)n1`: the inhibition entry in series [2] and in series [3] was “Dose-dependent effect” throughout.

With `CC(C)N1c2cc(Nc3nccc(-c4cncc5ccccc45)n3)ccc2N(C)C(=O)[C@H]1C`, the values for the IC50 in series [4], in series [5] and in series [8] were 12.7 nM, 22.4 nM and 169 nM, respectively. Also, the inhibition in [6] was 90%; in series [7], 90%; in series [9], less than 12%; in series [10], less than 12%; in series [11], less than 12%; in series [2], “Dose-dependent effect”. Also, the inhibition entry in series [3] was “Dose-dependent effect”. Further, the Ratio IC50 in the series filed under Homo sapiens was 8. This compound returned an AUC(0-inf) in series [12] of 759 ng·h/mL. Also, the AUC(0-t) at 24 h in [13] is 757 ng·h/mL. In series [14], this compound displayed a Cmax of 1370 ng/mL. In series [15], the Tmax was determined as 11.6 min. In series [16], this compound had a half-life of 28.8 min. The k el at 24 h in [17] was 0.000403 s⁻¹.

In the case of `CC(C)N1c2cc(Nc3nccc(-c4cccc(NC5CCCC5)c4)n3)ccc2N(C)C(=O)[C@H]1C`, the IC50 in series [5] came to 122 nM. The inhibition in series [18] amounted to 11%.

For orientation: IC50 means the concentration that gives 50% inhibition. What is called inhibition is the drop in the measured response relative to a control, in per cent. In general, AUC(0-inf) refers to total exposure, with the tail of the curve extrapolated. The low end stands for low exposure, the high end for high exposure. What is called AUC(0-t) is the area under the concentration-time curve up to a stated or last time point. Higher therefore signals more exposure. By Cmax is commonly meant the highest concentration seen after dosing. For orientation: Tmax means the time from dosing to the highest level. In general, half-life refers to the time needed for the level to fall by half in the phase considered. The low end stands for rapid decline, the high end for slow decline.
